The list is not random: actives were taken first. Their share in the collection is about 1.9%.
NR2E3 ag-1 = inhibitors of NR2E3-RetCOR corepressor binding, primary screen, NR2E3 agonist project, biochemical, TR-FRET, GST-NR2E3, biotin-RetCOR; hit rate 0.12% among 320,000; AID 2300, 2010; Photoreceptor-specific nuclear receptor (Homo sapiens), Q9Y5X4; 1536-well; inhibition of corepressor binding, % at 4.78 µM;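 active = percent inhibition above the cutoff of mean plus 3 SD of all tested compounds, set per screening campaign, cut at about 20% in these data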;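 also: 0% = DMSO wells and 100% = biotin wells as full block of FRET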
Target sequence (Q9Y5X4 whole entry, looked up): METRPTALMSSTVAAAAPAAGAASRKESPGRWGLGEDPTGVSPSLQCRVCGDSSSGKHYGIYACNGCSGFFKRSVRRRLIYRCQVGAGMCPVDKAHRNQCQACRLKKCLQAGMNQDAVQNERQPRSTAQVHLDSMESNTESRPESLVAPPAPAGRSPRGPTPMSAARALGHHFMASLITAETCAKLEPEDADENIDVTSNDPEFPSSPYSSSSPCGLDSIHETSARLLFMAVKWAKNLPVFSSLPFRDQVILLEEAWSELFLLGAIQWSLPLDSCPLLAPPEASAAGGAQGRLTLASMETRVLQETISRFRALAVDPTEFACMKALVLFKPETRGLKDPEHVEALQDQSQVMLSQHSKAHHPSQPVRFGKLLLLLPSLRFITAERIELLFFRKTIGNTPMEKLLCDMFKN
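System: GST-tagged NR2E3 plus biotinylated RetCOR corepressor; Amount: 1.35 nM GST-tagged NR2E3 final; Dosing: single nominal compound dose of 4.8 µM; Schedule: 5 h incubation at 4 °C; Technique: TR-FRET with europium anti-GST and streptavidin-D2, 340 nm excitation; Controls: biotin wells as high control, 0.6% DMSO wells as low control.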
SKN-1 inh = suppressors of acrylamide-induced Pgst-4::GFP reporter in worms, primary screen, SKN-1 inhibitor project, whole organism, uHTS, GFP/RFP fluorescence ratio, strain VP596 | C. elegans VP596 Pgst-4::GFP/RFP ratio, 24 h | inhibition, % at 21.8 µM | hit rate 0.49% among 360,000;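 active = interference check ratio from 0.5 to 1.5 plus GFP to RFP signal ratio inhibition reaching or exceeding a fixed threshold, cut at about 30% in these data, passing the limit was not always enough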
NR2E3 ag-2 = NR2E3 agonists in two-hybrid cells, primary screen, cell-based, luminescence, CHO-S, Gal4-NCOR/VP16-NR2E3; Photoreceptor-specific nuclear receptor (Homo sapiens), Q9Y5X4; hit rate 0.35% among 360,000; luciferase; inhibition of corepressor binding, % at 3.98 µM;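 active = inhibition above the mean of all tested compounds plus 3 SD, cut at about 70% in these data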;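 also: 0% = DMSO with NR2E3 transfected cells and 100% = cells lacking NR2E3 construct; higher means lower luciferase signal from less NR2E3 corepressor binding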
MT1-MMP act inh = blockers of MT1-MMP proenzyme processing, primary screen, HT1080 RFP-PRO-GFP cells, GFP/RFP fluorescence; Matrix metalloproteinase-14 (Homo sapiens), P50281; GFP/RFP ratio fluorescence, overnight; percent of plate control window, DMSO zero; GFP/RFP ratio change, % at 20 µM; hit rate 0.061% among 360,000; AID 651647, 2012;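 active = GFP/RFP ratio change of at least 30% with cell ATP level not reduced by more than half and red fluorescence within 50% of control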
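Test system: HT1080 cells expressing an RFP-PRO-GFP fluorescent reporter construct / Compound dosing: single-point 20 µM compound, 1% DMSO / Schedule: cells overnight before dosing, compound overnight, 37 °C, 5% CO2 / Evaluation: GFP/RFP fluorescence ratio / Control set: DMSO and RFP-L50D-GFP cell wells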
Rev-erbA mod = modulators of Rev-erb alpha DNA binding, primary screen, biochemical, FITC-DNA, fluorescence polarization, uHTS | Nuclear receptor subfamily 1 group D member 1 (Homo sapiens), P20393 | Rev-erbα–FITC-DNA binding, 90 min | activity, % at 10 µM | hit rate 0.79% among 370,000 | AID 1259318, 2017;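 active = activity above about 14%, limit read from the data; passing the limit was not always enough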;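 also: 0% = DMSO wells with 35 nM protein and 100% = DMSO wells with 750 nM protein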
PG9 Ab binder = binders of HIV-1 gp120 antibody PG9, primary screen, biochemical, TR-FRET; HIV-1 gp120 / PG9 antibody interaction; TR-FRET gp120-PG9 antibody binding; inhibition, % at 6.7 µM; hit rate 0.43% among 360,000; AID 624416, 2012; in the data active = inhibition above about 8.5%
PG9 binder conf = binders of anti-gp120 antibody PG9, confirmation, biochemical, TR-FRET. shares compounds with PG9 Ab binder. TR-FRET PG9 antibody binding. inhibition, % at 6.7 µM. hit rate 90% among 1,500. AID 651571, 2012; in the data active = inhibition above about 9%
PGV04 counter = binders of control antibody PGV04, counter-screen for PG9 antibody binder project, biochemical, TR-FRET, distinct HIV envelope site; shares compounds with PG9 Ab binder; TR-FRET PGV04 antibody-gp120 binding; inhibition, % at 6.7 µM; hit rate 95% among 1,500; AID 651604, 2012; in the data active = inhibition above about 9.5%
Active calls of the source: *; nt = no result shown.

SMILES	NR2E3 ag-1	SKN-1 inh	NR2E3 ag-2	MT1-MMP act inh	Rev-erbA mod	PG9 Ab binder	PG9 binder conf	PGV04 counter
COc1cccc(-c2csc(NC3OC(=O)c4c3ccc(OC)c4OC)n2)c1 (stereo unspecified)	3	7	-28	1	-4	2	nt	nt
O=S(=O)(c1ccc(Cl)cc1)N1CCN(c2ncccn2)CC1	4	-3	12	-2	5	16*	26*	32*
O=C(N[C@H](C(=O)N1CCC[C@H]1C(=O)NC1CCCC1)C1CCCCC1)c1ccccn1	nt	nt	nt	nt	-4	-1	nt	nt
Cc1cc(C)c(C2=NOC3c4ccccc4OCC23)c(C)c1 (stereo unspecified)	nt	nt	nt	nt	-7	-2	nt	nt
COc1cccc(N2CCN(c3ccc4nnc(CCC(=O)Nc5ccc(F)cc5)n4n3)CC2)c1	0	7	-4	4	3	-1	nt	nt
Cc1cccc(NC(=O)CCN2C(=O)c3ccccc3C2=O)n1	0	-2	-7	6	6	2	nt	nt
Cc1ccc(NC(=O)c2ccc([N+](=O)[O-])o2)c(C)c1	0	-5	38	0	-1	-2	nt	nt
Cc1cc(SCCC(=O)O)nc2c(C)cccc12	14	21	-2	4	-1	11*	14*	18*
COC(=O)N1Cc2ccnnc2CC1c1ccccc1-c1ccc(F)cc1 (stereo unspecified)	nt	nt	nt	nt	8	-1	nt	nt
N#Cc1c(SCC(=O)O)nc(-c2ccccc2)c2c1CCCC2	9	8	-5	5	-7	13*	19*	24*
Cc1ccc(NS(=O)(=O)c2ccc(NC(=O)c3cccs3)cc2)c(C)c1	0	-6	3	1	5	2	nt	nt
O=C(C(=O)N1CCC(CNS(=O)(=O)c2ccc(F)cc2)CC1)c1cccs1	nt	nt	nt	nt	-6	1	nt	nt
CC1=C(C)C(=O)C(C(CCCCCC(=O)O)c2ccccc2)=C(C)C1=O (stereo unspecified)	nt	nt	nt	nt	-7	nt	nt	nt
Cc1nnc2c(NCCc3ccccc3)nc3ccccc3n12	4	31	-27	18	18	11*	49*	62*
CC(=NNC(=S)N1CCCCC1)c1cccc(C)n1	nt	7	39	5	-2	0	nt	nt
OC(COc1cccc2ccccc12)CN1CCN(c2ccc(Cl)cc2)CC1 (stereo unspecified)	-1	9	23	2	10	18*	27*	31*
COc1ccccc1CNS(=O)(=O)c1ccc(F)cc1Br	nt	nt	nt	nt	5	-1	nt	nt
COC(=O)[C@]12C[C@H](CC(=O)N3CCOCC3)C(=O)N(CCC3=CCCCC3)C1=C[C@H](COCc1ccccc1)O[C@@H]2C	nt	nt	nt	nt	4	1	nt	nt
N#Cc1c(-c2ccccc2)cc(-c2cccs2)nc1SCC(=O)O	-2	5	44	-2	3	1	nt	nt
COC(=O)[C@]12C[C@H](CC(=O)NCCCN3CCCC3=O)C(=O)N(Cc3ccccc3)C1=C[C@H](C(C)(C)C)O[C@@H]2C	nt	nt	nt	nt	-2	-2	nt	nt
COc1ccc(/C(O)=C2/C(=O)C(=O)N(CCCN(C)C)C2c2cccc(Cl)c2)cc1OC (stereo unspecified)	0	9	-23	6	-3	47*	17*	22*
COc1ccc(OC)c(NC(=O)CSc2nncc3ccccc23)c1	4	0	3	-2	2	13*	8	10*
Cc1cccc(-n2c(-c3ccco3)n[nH]c2=S)c1	4	10	-19	2	0	14*	17*	20*
